High-throughput results deposited in PubChem by several laboratories.
aDG glyco act = alpha-DG glycosylation activation. hit rate 0.22% among 360,000. activation, % at 10 µM. Pro5-aDG cells, alpha-DG glycosylation AlphaScreen (IIH6); 0% Pro5, 100% B10-LARGE cell signal;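 active = activation of at least 8% versus controls, or a plate z-score of at least 8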;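 note: Pro5 are CHO cells carrying HIG-tagged alpha-DG that lacks glycosylation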
B2AR ag = activates human beta-2 adrenergic receptor causing internalization | P07550 | Am2.2-beta2AR cells, FAP receptor internalization, flow cytometry | response, % (test concentration not listed) | hit rate 0.43% among 340,000;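 active = response above a set limit, near 3 SD of response in nonfluorescent compounds, cut at about 42% in these data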
PfGluPho inh = PfG6PD (Plasmodium falciparum) enzyme inhibition; hit rate 0.78% among 350,000; inhibition, % at 20 µM; AID 504690; PfGluPho enzyme, NADPH resazurin-diaphorase fluorescence;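 active = inhibition reaching at least a set limit at 20 µM in the primary screen, cut at about 59% in these data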;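 note: 0% = DMSO wells with substrate and 100% = DMSO wells lacking glucose-6-phosphate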
UCH37 DUB inh = blocks the human deubiquitinase UCH37. purified proteasome/UCH37, Ub-AMC cleavage fluorescence. inhibition, % (test concentration not listed). hit rate 0.33% among 330,000. AID 588478;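 active = mean inhibition over replicate wells above about 20%, limit read from the data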;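 note: 0% = compound-free wells with enzyme and 100% = wells lacking proteasome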
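Reagent: Ub-AMC substrate; assay system: Proteasome-associated human UCH37 deubiquitinase; controls: no-proteasome and no-compound wells; read-out: % inhibition of Ub-AMC cleavage fluorescence; timing: 30 min preincubation with enzyme, 25 min cleavage at room temperature; signal: AMC fluorescence from Ub-AMC cleavage, excitation 355 nm, emission 460 nm; buffer or medium: Tris-HCl pH 7.4 plus ovalbumin, ATP-MgCl2, DTT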
H9c2 protect = modulators protecting cardiomyocytes from myocardial damage | H9c2 cardiomyocytes, H2O2 injury protection, ATPLite, 2 h | protection from H2O2 cell death, % at 20 µM | hit rate 0.63% among 360,000 | AID 588492;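 active = compounds giving at least 50% protection of heart cells from peroxide-induced death in the single-dose screen, raw or plate-pattern-corrected value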;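 note: 0% = DMSO wells with peroxide and 100% = DMSO wells without peroxide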
HKDC1 inhibitor = HKDC1 (human) hexokinase inhibition | Q2TB90 | recombinant HKDC1, G6PDH/diaphorase resazurin coupled fluorescence | inhibition, % at 20 µM | hit rate 0.16% among 340,000 | AID 493160;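 active = inhibition above about 35% when tested at 20 µM, limit read from the data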;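 note: plate controls were DMSO wells with enzyme for no effect and DMSO wells lacking enzyme for full effect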
Target sequence (Q2TB90 whole entry, looked up): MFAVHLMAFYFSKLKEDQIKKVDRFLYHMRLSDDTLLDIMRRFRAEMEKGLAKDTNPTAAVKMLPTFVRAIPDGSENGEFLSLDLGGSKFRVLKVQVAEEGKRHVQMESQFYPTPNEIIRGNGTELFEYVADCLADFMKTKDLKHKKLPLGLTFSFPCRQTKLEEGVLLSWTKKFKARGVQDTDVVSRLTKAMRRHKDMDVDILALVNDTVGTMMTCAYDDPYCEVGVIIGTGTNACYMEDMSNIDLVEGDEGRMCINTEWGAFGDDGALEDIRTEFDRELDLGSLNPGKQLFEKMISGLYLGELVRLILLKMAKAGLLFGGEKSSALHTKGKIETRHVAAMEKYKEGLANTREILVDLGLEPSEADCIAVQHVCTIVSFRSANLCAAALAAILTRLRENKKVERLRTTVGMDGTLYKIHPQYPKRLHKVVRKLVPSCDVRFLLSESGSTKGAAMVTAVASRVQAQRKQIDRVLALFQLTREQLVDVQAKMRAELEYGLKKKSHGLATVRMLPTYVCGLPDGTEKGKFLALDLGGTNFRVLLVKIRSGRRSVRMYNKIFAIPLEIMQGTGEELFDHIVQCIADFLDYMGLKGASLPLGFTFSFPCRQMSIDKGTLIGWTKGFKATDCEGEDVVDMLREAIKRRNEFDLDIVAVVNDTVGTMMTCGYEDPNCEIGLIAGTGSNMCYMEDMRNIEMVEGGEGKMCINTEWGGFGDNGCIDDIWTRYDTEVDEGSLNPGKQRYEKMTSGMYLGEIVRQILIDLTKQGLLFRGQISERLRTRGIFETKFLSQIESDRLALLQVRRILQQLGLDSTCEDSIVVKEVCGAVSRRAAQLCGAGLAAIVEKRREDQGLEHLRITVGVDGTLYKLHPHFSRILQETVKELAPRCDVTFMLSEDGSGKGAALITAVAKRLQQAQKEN
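Material – in-house recombinant HK5 (HKDC1) enzyme · Quantity – HKDC1 at 5 µg/mL · Buffer or medium – pH 8.0 Tris buffer with 10 mM MgCl2 · Reagent – glucose with 1 mM ATP · Dosing – single 20 µM dose · Times – reaction time 90 min, room temperature, protected from light · Technique – resorufin fluorescence at 613 nm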
* marks the source's active call; other numbers are inactive results; i = inactive; . = no result shown; ! = not active in a repeat. Most compounds without a hit are left out; they make up all but 2.1% or so of the library.

SMILES	aDG glyco act	B2AR ag	PfGluPho inh	UCH37 DUB inh	H9c2 protect	HKDC1 inhibitor
CC1CCCN(Cc2nc3c(c(=O)n(C)c(=O)n3C)n2CCCc2ccccc2)C1 (stereo not given)	0	-5	2	-2	55*	-2
O=[N+]([O-])c1ccc(S(=O)(=O)NN=Cc2ccco2)cc1	.	.	.	2	.	.
COc1cc(/C=N/n2c(SC)nnc(C(C)(C)C)c2=O)ccc1O	0	-3	-3	.	-4	-2
COc1cc(/C=N/Nc2nc(Nc3ccc(C)cc3)nc(-n3nc(C)cc3C)n2)cc(OC)c1OC	0	1	7	.	57*	-8
CC(=O)N1c2ccccc2Sc2ccc3ccccc3c21	0	.	25	.	3	.
Cc1ccc(C=NNC(=S)NC(C)C)o1	.	.	.	5	.	.
Cc1ccc(N2C(=O)[C@@H]3[C@H](C2=O)C2c4ccccc4C=CN2[C@@H]3C(=O)c2ccco2)cc1 (stereo not given in full)	0	-3	-8	4	19	7
COc1ccc(C2CC2C(C)=NOC(=O)c2ccc(F)cc2)cc1 (stereo not given)	.	.	.	5	.	.
Cc1ccc(N=Cc2cc3c(cc2[N+](=O)[O-])OCO3)cc1[N+](=O)[O-]	0	9	54	3	-2	12
COc1cc(OC)cc(C(=O)Nc2ccc(-n3cnnn3)c(C)c2)c1	0	0	52	8	5	-12
COc1ccc(OCC(O)Cn2c(Nc3cccc(C)c3)nc3c2c(=O)n(C)c(=O)n3C)cc1 (stereo not given)	0	-1	-9	-18	64*	19
NC(=O)NN=C1c2ccccc2-c2c(C(N)=O)cccc21	.	.	.	9	.	.
CC(=O)c1ccc(-c2ccc(/C=C(/Sc3n[nH]c(C)n3)C(=O)O)o2)cc1	0	3	28	21*	16	18
CC(C)C(=O)N(c1cc2sc(=O)oc2c2ccccc12)S(=O)(=O)c1cccs1	1	21	74*	3	-4	45*
C=CCN1C(=O)/C(=C/c2ccc(O)c(OC)c2)S/C1=N/c1nccs1	0	-191	-22	.	51*	-5
O=C(COC(=O)c1ccc([N+](=O)[O-])o1)NCc1ccc(F)cc1	0	-4	18	25*	38	2
COC(=O)C=C1CCC2C3CCC4=CC(=O)CCC4(C)C3C(=O)CC12C (stereo not given)	0	94*	5	1	4	-6
Cn1c(=O)c2c(nc(CN3CCc4ccccc4C3)n2Cc2cccc(Cl)c2)n(C)c1=O	0	24	15	23*	22	8
Cc1nc(-c2ccc(O)c(O)c2)cs1	2	8	28	0	61*	4
O=C(CCN1N=C(c2ccccc2)CCC1=O)NC1CCCCC1	0	.	1	.	7	.
Cn1c(=O)c(C(=O)NNC(=O)c2cccc(Cl)c2)c(O)c2ccccc21	0	77*	-16	-10	-15	-7
COC(=O)NN=Cc1cc(C)n(-c2ccc(Br)cc2)c1C	.	.	.	4	.	.
O=C(/C=C/c1ccncc1)c1ccc(NC(=O)c2ccccc2F)cc1	-1	51*	25	6	-16	12
CC(Cn1nnc([N+](=O)[O-])n1)=NNC(=O)c1ccc(Cl)c(Cl)c1	.	.	.	3	.	.
COc1ccc(C=NNC(=O)C2C(=O)NCC2c2ccccc2)c(OC)c1 (stereo not given)	.	.	.	7	.	.
SMILES	aDG glyco act	B2AR ag	PfGluPho inh	UCH37 DUB inh	H9c2 protect	HKDC1 inhibitor
Cc1nn(Cc2ccc(C(=O)N3CCN(C(=O)c4ccco4)CC3)o2)c(C)c1[N+](=O)[O-]	0	-6	2	2	54*	-4
COc1ccc(C(=O)C(C=NO)=NNc2ccc(F)cc2)cc1	.	.	.	7	.	.
COc1cc(-c2cc(NC=O)c3ncc(-c4ccc(C(C)=O)cc4)n3c2)ccc1O	0	.	.	.	83*	.
Oc1ccc(C2CNCCc3c2cc(O)c(O)c3Cl)cc1 (stereo not given)	0	0	-4	2	58*!	-5
Cc1ccc(CN(C)C(=O)COC(=O)CSc2ccc(C(N)=O)cc2[N+](=O)[O-])cc1	0	-1	-16	.	58*	1
O=C(CC(C(=O)c1ccccc1)c1ccccc1)c1ccccc1 (stereo not given)	0	15	4	1	56*	0
N#CC1(NC(=O)COC(=O)c2cc(O)c3ccccc3c2O)CCCCC1	1	18	59	-56	-17	50*
Cc1ccc(S(=O)(=O)Nc2nc(C)c(C(=O)Nc3ccccc3)s2)cc1	-1	7	-20	1	1	-9
CC(C)(C)C1CCc2c(C(=O)NNC(=O)/C=C/C(=O)O)csc2C1 (stereo not given)	0	48*	-1	1	0	-5
